Screens from PubChem.
An excerpt weighted towards active compounds, which were near 12% of everything screened.
Lmaj promast = inhibitors of Leishmania major promastigote growth; Leishmania major promastigotes, resazurin fluorescence viability; inhibition, % at 10 µM; hit rate 9% among 200,000; AID 1063;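 also: promastigotes grown with compound for 44 hours at 28 °C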
Arbovirus inh = arbovirus infection inhibition; hit rate 0.37% among 200,000; arbovirus infection cell-based antiviral screen; inhibition, % at 10 µM; in the data active = inhibition above about 30%
CHOP inh = inhibitors of CHOP induction in ER stress response. hit rate 3.8% among 220,000. CHO-K1 CHOP-promoter luciferase, tunicamycin-induced, 15-18 h. inhibition, % at 10 µM. AID 2732;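 active = compounds that reduced the stress-induced luciferase reporter signal by more than about 70% of percent inhibition, limit read from the data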;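 also: 0% = tunicamycin plus vehicle and 100% = wells without tunicamycin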
PKD1 kinase inh = PKD1 (human) kinase inhibition. Q15139. PKD1 kinase fluorescence polarization assay. inhibition, % (test concentration not listed). hit rate 0.056% among 200,000
Rad51 HR inh = Rad51 (human) homologous recombination inhibition. Q06609. hRad51 DNA strand exchange, fluorescence dequenching. inhibition, % at 10 µM. hit rate 0.085% among 200,000. AID 1385;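 active = inhibition above 40% at the single screening dose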;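 also: 0% = DMSO control wells and 100% = blanks with heterologous ssDNA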
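Material: Human Rad51 nucleoprotein filaments preassembled on unlabelled ssDNA | Also added: Labelled 47-mer dsDNA for strand exchange | Dosing: Single dose, 10 µM final compound | Schedule: 30-min compound preincubation and 15-min exchange, both room temperature | Technique: Fluorescence dequenching at 485/520 nm | Measure: Percent inhibition relative to plate controls and blanks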
Wee1 degr inh = blocks degradation of human Wee1 kinase; hit rate 1.2% among 220,000; P30291; reporter increase, % at 5 µM; AID 1321; HeLa Luc-Wee1K328M stability, luciferase luminescence; 100% = proteasome inhibitor MG132 effect;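 active = activation above the mean of all tested compounds plus 3 SD, set per screening run, cut at about 8.8% in these data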;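 also: cells exposed to compound for 20 h before luminescence read; 0% = DMSO alone and 100% = MG132 at 30 µM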
An asterisk follows results filed as active; x = no result given. Rule as the data show it, unless noted: active = inhibition above about 50%; inactive = the rest.

SMILES	Lmaj promast	Arbovirus inh	CHOP inh	PKD1 kinase inh	Rad51 HR inh	Wee1 degr inh
CN(CC(=O)Nc1ccc(F)c(F)c1F)C(=O)/C=C/c1ccc(Cl)cc1	-8	-7	15	-6	6	-1
c1ccc2oc(C3=NNC(=NC4CC4)SC3)cc2c1	0	0	53	-6	-21	15*
Cc1ccc(C(c2c(C)[nH][nH]c2=O)c2c(C)[nH][nH]c2=O)cc1[N+](=O)[O-]	58*	0	32	-10	16	0
COc1ccccc1/C=C(/C(=O)OCC(N)=O)c1ccccc1	62*	1	11	-6	2	1
CSc1ccc2c(c1)N(CCC1CCCCN1C)c1ccccc1S2 (stereo not drawn)	99*	-45	-3	3	7	-2
CC(=O)Nc1ccc(S(=O)(=O)NCC(=O)NC(C)c2ccc(S(N)(=O)=O)cc2)cc1 (stereo not drawn)	x	x	-7	x	-4	2
O=S(=O)(c1cccc(NC(=S)N2CCN(c3cccc(Cl)c3)CC2)c1)C(F)F	-1	25	70*	-8	2	3
CCOc1ccccc1C(=O)Nc1nnc(COC)s1	8	3	8	-3	-6	3
CCC(=O)N1CCN(c2ccc(NC(=S)NC(=O)c3ccc(OC)c([N+](=O)[O-])c3)cc2)CC1	53*	7	-15	-4	16	2
Cn1c(=O)c2c(nc(NCc3ccc4c(c3)OCO4)n2Cc2ccccc2)n(C)c1=O	1	-16	38	4	14	4
NC1=NC(c2ccc(Cl)cc2)C(C(=O)c2ccccc2)N1 (stereo not drawn)	x	x	-9	x	13	-1
O=C(CN1CCN(Cc2ccccc2Cl)C1=O)NCCCN1CCOCC1	x	x	-4	x	-17	-4
CCOc1ccccc1NC(=O)C1=C(C)NC(=O)NC1c1cccc(OC)c1OC (stereo not drawn)	3	4	-5	-5	-3	-1
COc1ccc(Nc2ccc(N3C(=O)CCCC3=O)cc2[N+](=O)[O-])cc1OC	88*	2	6	-15	9	2
O=C(NC1CCCCC1)C(=S)NC1CCCCC1	-3	3	-3	2	-8	2
CC1CCCN(CCOCCOc2ccc(Cl)cc2Br)C1 (stereo not drawn)	98*	-2	-18	-5	-2	0
CC(=O)Nc1ccc(NC(=O)CN(c2ccc(F)cc2)S(=O)(=O)c2ccc3c(c2)OCCO3)cc1	21	-5	0	8	2	2
Cc1ccc(NC(=O)COC(=O)c2csc3c2CCC(C)C3)cc1S(=O)(=O)N1CCCCC1 (stereo not drawn)	2	-1	28	13	x	2
COc1ccc(N2CCN(C(=O)CCNC(=O)c3ccccc3)CC2)cc1	-3	4	-4	-3	6	0
CC(=O)Nc1ccc(OC(=O)c2ccc(Br)c([N+](=O)[O-])c2)cc1	-5	-3	-26	-2	-1	-2
Cc1sc(NC(=O)COc2ccccc2)c(C#N)c1-c1ccccc1	57*	13	33	-10	0	9.6*
Cc1nc2ccc(NC(=O)c3ccc(Cl)c([N+](=O)[O-])c3)cc2s1	2	3	17	-3	8	1
Cc1nc(-c2ccc(NC(=O)c3ccccc3C)cc2)cs1	50*	-10	27	8	23	1
Cn1c(CNC2CCCCC2)c(C#N)c2ccccc21	9	14	44	1	7	0
COc1ccc(CN2CCN(CC(O)Cn3c4ccccc4c4ccccc43)CC2)cc1 (stereo not drawn)	99*	-35	69	-8	-4	-2
SMILES	Lmaj promast	Arbovirus inh	CHOP inh	PKD1 kinase inh	Rad51 HR inh	Wee1 degr inh
CC(C)c1ccc(CN(C)CC(O)c2ccccc2)cc1 (stereo not drawn)	75*	-21	5	-5	6	-4
Cc1cc2cc(CCNC(=O)c3ccc(S(=O)(=O)N4CCOCC4)cc3)c(=O)[nH]c2cc1C	3	-6	71*	-9	-8	-2
N[C@@H](Cc1cc(I)c(Oc2cc(I)c(O)c(I)c2)c(I)c1)C(=O)O	x	x	x	x	-2	x
O=c1c2ccccc2nc(CSc2nnnn2-c2ccccc2)n1-c1ccccc1Cl	-1	-16	71*	-7	x	0
O=C(c1cccc(F)c1)N1CCC(N2CCCCCC2)CC1	87*	4	1	1	-5	0
COc1cc(/C=N/NC(=O)c2cn(-c3cccc(C)n3)cn2)ccc1O	98*	-8	-5	-2	12	-1
CCCOc1cc(C)nc(-c2ccccc2O)n1	-8	4	93*	10	2	1
CCOc1cc(C(c2c(C)[nH][nH]c2=O)c2c(C)[nH][nH]c2=O)ccc1OCc1ccc([N+](=O)[O-])cc1	100*	-15	-7	-1	-3	2
COc1ccc(-c2nc(N)ncc2Oc2ccccc2Br)c(O)c1	33	-8	88*	3	6	-2
COc1ccccc1CN1CCCC(C(=O)N(C)Cc2ccccc2)C1 (stereo not drawn)	52*	6	-7	-11	-4	-2
Clc1ccccc1Cc1noc(CN2CCN3CCCC3C2)n1 (stereo not drawn)	75*	-5	10	-2	0	3
O=C1N/C(=C/c2ccc(N3CCOCC3)o2)C(=O)N1c1ccccc1	0	-1	-25	-2	-69	4
COc1ccc(Nc2nnc(-c3ccc(O)cc3)c3ccccc23)cc1	8	-28	26	-7	3	-4
O=C(NCCCN1CCOCC1)c1ccc(Sc2ccccc2Cl)c([N+](=O)[O-])c1	94*	-7	33	-7	4	0
COc1ccc(C2Cc3ccccc3C(=O)O2)cc1 (stereo not drawn)	-8	6	-1	15	9	2
O=C(N/N=C/c1ccccc1)c1c(O)c2ccccc2[nH]c1=O	17	7	78*	0	2	-1
CCCc1c(C(=O)Nc2cc(C(C)(C)C)on2)cnn1-c1ccccc1	x	x	20	x	3	9.8*
CCN(CC(=O)NCc1cccs1)c1ccc(S(=O)(=O)N2CCN(C)CC2)cn1	x	x	5	x	9	0
CC(C)NC(=O)N(Cc1ccccc1)Cc1cccs1	x	x	5	x	11	0
Cc1cc2oc(C(=O)N(Cc3ccccc3)C3CCS(=O)(=O)C3)cc(=O)c2cc1Cl (stereo not drawn)	50*	5	-28	4	x	2
CN(C)CCCN1c2ccccc2Sc2ccc(Cl)cc21	83*	-44	9	-1	-10	0
COCCCn1c(=S)[nH]c2sc3c(c2c1=O)CCCS3	16	3	-24	0	3	3
CCCCN1C(=O)C2Cc3c([nH]c4ccccc34)CN2C1=S (stereo not drawn)	13	10	80*	7	-86	4
Cc1cccc(C(=O)NCC(=O)OCC(=O)c2cc(C)n(CC3CCCO3)c2C)c1 (stereo not drawn)	-5	1	12	-8	-3	3
